DDE Tn6 FP inh: inhibitors of Tn6 peptide binding to fibrin DD(E), primary screen, biochemical, fluorescence polarization, human fibrin, Tn6 probe; Fibrinogen beta chain (Homo sapiens), P02675; Fibrin DD(E) TRITC-Tn6 fluorescence polarization displacement; inhibition, % at 8.3 µM; actives 0.21% (n = 370,000);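 active means inhibition above a per-campaign cutoff: mean of compounds within control limits plus 3 SD, cut at about 15% in these data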
CendR NRP1 mod: modulators of CendR peptide binding to NRP-1, primary screen, biochemical, fluorescence polarization, uHTS; inhibition, % at 25 µM; actives 0.85% (n = 360,000); Neuropilin-1 (Homo sapiens), O14786; AID 602438, 2012; FAM-RPARPAR peptide binding to NRP-1;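 active means inhibition or corrected inhibition above about 18%, plus a signal ratio from 0.5 to 1.5, limit read from the data, passing the limit was not always enough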
Target sequence (O14786 whole entry, looked up): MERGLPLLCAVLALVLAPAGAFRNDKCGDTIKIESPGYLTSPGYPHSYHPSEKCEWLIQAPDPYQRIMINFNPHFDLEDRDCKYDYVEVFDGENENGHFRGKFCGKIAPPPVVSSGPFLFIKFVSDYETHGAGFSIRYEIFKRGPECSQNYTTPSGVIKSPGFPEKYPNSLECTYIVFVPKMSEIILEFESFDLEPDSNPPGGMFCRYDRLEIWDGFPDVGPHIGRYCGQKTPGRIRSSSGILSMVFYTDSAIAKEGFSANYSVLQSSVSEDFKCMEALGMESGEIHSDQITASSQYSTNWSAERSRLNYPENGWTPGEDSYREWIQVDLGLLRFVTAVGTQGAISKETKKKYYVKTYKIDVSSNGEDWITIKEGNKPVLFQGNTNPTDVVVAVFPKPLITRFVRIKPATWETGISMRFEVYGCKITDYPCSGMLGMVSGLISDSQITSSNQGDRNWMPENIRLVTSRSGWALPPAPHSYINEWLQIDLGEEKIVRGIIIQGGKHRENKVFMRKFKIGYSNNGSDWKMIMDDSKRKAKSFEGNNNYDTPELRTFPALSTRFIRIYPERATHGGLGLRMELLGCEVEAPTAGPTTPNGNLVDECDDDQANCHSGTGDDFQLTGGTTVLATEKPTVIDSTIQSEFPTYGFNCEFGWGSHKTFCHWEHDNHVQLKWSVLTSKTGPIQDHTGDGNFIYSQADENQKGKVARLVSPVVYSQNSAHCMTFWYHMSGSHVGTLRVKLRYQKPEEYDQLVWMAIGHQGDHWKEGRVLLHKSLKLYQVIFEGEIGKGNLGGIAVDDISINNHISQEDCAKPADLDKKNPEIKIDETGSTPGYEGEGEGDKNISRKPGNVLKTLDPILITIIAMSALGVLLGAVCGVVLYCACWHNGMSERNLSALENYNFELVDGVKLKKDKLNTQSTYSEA
KLK7 zymogen act: proKLK7 zymogen activators, primary screen, biochemical, fluorescence intensity | Kallikrein-7 (Homo sapiens), P49862 | purified proKLK7, EDANS-DABCYL substrate fluorescence; 100% is mature enzyme control, 0% vehicle | activation, % at 7 µM | actives 0.9% (n = 370,000) | AID 652039, 2013;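 active means activation above the mean of all tested compounds plus 3 SD, computed per campaign excluding outliers beyond control limits, cut at about 13% in these data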
CRFBP-R2 block: antagonists of CRF-BP/CRF-R2 complex, primary screen, cell-based, HEK293, calcium dye fluorescence, uHTS. CRF-induced calcium fluorescence. inhibition, % at 11.8 µM. actives 0.59% (n = 350,000);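 active means inhibition of the ligand-induced calcium signal above about 50% at the single tested concentration, limit read from the data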
CRFBP-R2 agonist: agonists of CRF-BP/CRF-R2 complex, primary screen, cell-based, HEK293, calcium dye fluorescence, uHTS. actives 0.46% (n = 350,000). CRF-binding protein / CRF receptor 2 complex (human). calcium dye fluorescence (FLIPR); percent of saturating CRF peptide response. activation, % at 13.2 µM;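 active means activation of at least 50%, plus an integration ratio under a set limit after plate pattern correction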
DDE Tn7 FP inh: inhibitors of Tn7 peptide binding to fibrin DD(E), primary screen, biochemical, fluorescence polarization, human fibrin, Tn7 probe; actives 0.13% (n = 370,000); FP displacement of FITC-Tn7 peptide from fibrin DD(E); 0% = median of compound wells per plate; inhibition, % at 8.3 µM; Fibrinogen beta chain (Homo sapiens), P02675;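 active means inhibition above the mean of compounds falling within the control limits plus 3 SD of them, cut at about 14% in these data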
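Assay system: Human fibrin DD(E) protein | Medium: Tris buffer with calcium and detergent, pH 7.8 | Reagent: 0.1 µM fluorescent Tn7 | Compound dosing: Single point at 8.3 µM | Times: 10 min preincubation, 3 h with tracer, room temperature | Detection: Fluorescence polarization of the labelled Tn7 tracer | Controls: Aha-Tn7 high control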
Tn7 DDE conf: inhibitors of Tn7 peptide binding to fibrin DD(E), confirmation, biochemical, fluorescence polarization, human fibrin, Tn7 probe; shares compounds with DDE Tn7 FP inh; FP displacement of TRITC-Tn7 peptide from DD(E); 0% set at plate's compound-well median; inhibition, % at 8.3 µM; actives 5% (n = 460); AID 720628, 2013;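 active means inhibition above the campaign cutoff, the mean of compounds within control limits plus 3 SD, cut at about 14% in these data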;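 further: displacers lower polarization since freed probe rises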
Tn7 DDE ctr: DD(E)-Tn7 binding inhibition, counter-screen. inhibition, % at 8.3 µM. actives 3% (n = 460). fibrin DD(E), TRITC-Tn7 probe displacement, fluorescence polarization. shares compounds with DDE Tn7 FP inh;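 active means inhibition above the cutoff, the mean of compounds lying between the control bounds plus 3 SD of those compounds, cut at about 17% in these data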
Each line names hits and unclear results; the compound was inactive in the other large screens (follow-up assays come after a bar, where shown). Most compounds without a hit are left out; they make up all but 2.9% or so of the library.

CCOC(=O)c1c(-c2ccccc2)oc2ccc(O)c(CN3CCCC3)c12	DDE Tn7 FP inh 15 | Tn7 DDE conf inactive | Tn7 DDE ctr inactive
COc1ccc(N2C(=O)CCC(C(=O)NCc3ccccn3)C2c2ccc(F)cc2)cc1 (stereo not drawn)	none
COC(=O)CSC1=C(C#N)C(c2ccc(C)o2)CC(=O)N1 (stereo not drawn)	none
O=C(CP(=O)(c1ccccc1)c1ccccc1)Nn1cnnc1	DDE Tn7 FP inh 17 | Tn7 DDE conf inactive | Tn7 DDE ctr inactive
Cc1cc(NS(=O)(=O)c2ccc(NC(=O)Cc3ccccc3)cc2)no1	none (no result: CendR NRP1 mod, CRFBP-R2 block, CRFBP-R2 agonist)
COc1cccc(NC(=O)C(c2ccccc2)N2CCN(CC(=O)N3CCOCC3)CC2)c1 (stereo not drawn)	DDE Tn7 FP inh 15 | Tn7 DDE conf inactive | Tn7 DDE ctr inactive
COCCCNC(=S)NNC(=O)c1ccccn1	DDE Tn7 FP inh 16 | Tn7 DDE conf inactive | Tn7 DDE ctr inactive
Cc1ccc(-n2c(=O)cc(N3CCCCCC3)[nH]c2=O)cc1	none
COc1cc([N+](=O)[O-])ccc1NC(=S)NNC(=O)CCC(=O)Nc1ccccc1Cl	DDE Tn7 FP inh 15 | Tn7 DDE conf inactive | Tn7 DDE ctr inactive
COc1ccc(S(=O)(=O)N2CCOCC2)cc1NC(=O)c1ccc(OC(F)F)cc1	DDE Tn7 FP inh 15 | Tn7 DDE conf inactive | Tn7 DDE ctr inactive
COc1cc2ncnc(NCc3ccc(C)cc3)c2cc1OC	DDE Tn7 FP inh 14 | Tn7 DDE conf inactive | Tn7 DDE ctr inactive
CC(=O)Oc1ccc(-c2ccc(C(=O)O)cc2)cc1	none
COC(=O)C1=C(C)N(Cc2cccc(C(F)(F)F)c2)C(=NCC2CC2)NC1c1cccc(C(F)(F)F)c1 (stereo not drawn)	none (no result: CendR NRP1 mod, CRFBP-R2 block, CRFBP-R2 agonist)
CCCCn1c(N)c(N(CCOC)C(=O)C2CCN(S(=O)(=O)c3ccc(F)cc3)CC2)c(=O)[nH]c1=O	DDE Tn7 FP inh 17 | Tn7 DDE conf inactive | Tn7 DDE ctr inactive
COc1ccc(NC(=O)CN2C(=O)C(C)Oc3ccccc32)cc1OC (stereo not drawn)	DDE Tn7 FP inh 14 | Tn7 DDE conf inactive | Tn7 DDE ctr inactive
Cc1cc(C(=O)NNc2c(Cl)cccc2Cl)no1	DDE Tn7 FP inh 14 | Tn7 DDE conf inactive | Tn7 DDE ctr inactive
N#Cc1ccc(S(=O)(=O)N2CCCc3nc(-c4ccccc4)ccc32)cc1	none (no result: CendR NRP1 mod, CRFBP-R2 block, CRFBP-R2 agonist)
Cn1c(CN2CCCCC2)nc2cc(NC(=O)c3ccccc3Cl)ccc21	none
COc1ccc(S(=O)(=O)N2CCN(CC(=O)NCCc3cccs3)CC2)cc1	DDE Tn7 FP inh 15 | Tn7 DDE conf inactive | Tn7 DDE ctr inactive
O=C(NCCNS(=O)(=O)c1ccccc1)N1CCOCC1	DDE Tn7 FP inh 15 | Tn7 DDE conf inactive | Tn7 DDE ctr inactive
CC(=O)O[C@@H]1C=C[C@@H](C#Cc2ccc(C(C)(C)C)cc2)O[C@@H]1COC(=O)Nc1ccccc1	none (no result: CendR NRP1 mod, CRFBP-R2 block, CRFBP-R2 agonist)
CCC(C)(C)NC(=O)C(c1ccccn1)N(C(=O)c1csnn1)C1CCCCC1 (stereo not drawn)	DDE Tn7 FP inh 14 | Tn7 DDE conf inactive | Tn7 DDE ctr inactive
O=C(NCCN1CCC(Cc2ccccc2)CC1)C1CCCN(S(=O)(=O)c2ccc(Cl)s2)C1 (stereo not drawn)	none (no result: CendR NRP1 mod, CRFBP-R2 block, CRFBP-R2 agonist)
COc1cccc(N2CCN(CC(=O)NCc3c(F)cccc3F)CC2)c1	none (no result: CendR NRP1 mod, CRFBP-R2 block, CRFBP-R2 agonist)
CC(C)(C)c1cc[n+](-c2[nH]c(=O)sc2/C=N/NC([S-])=Nc2ccccc2)cc1	CendR NRP1 mod 54, DDE Tn7 FP inh 20 | Tn7 DDE conf inactive | Tn7 DDE ctr inactive
O=C(OC12CCCN(C1)/C(=C/c1cccc(Cl)c1)C2)c1ccno1 (stereo not drawn)	none (no result: CendR NRP1 mod, CRFBP-R2 block, CRFBP-R2 agonist)
CN(C)C(CNC(=O)c1cc(S(=O)(=O)N(C)c2ccc(F)cc2)ccc1Cl)c1cccs1 (stereo not drawn)	DDE Tn7 FP inh 15 | Tn7 DDE conf inactive | Tn7 DDE ctr inactive
O=C(COC(=O)c1ccccc1SCC(=O)N1CCCC1)NC1CCS(=O)(=O)C1 (stereo not drawn)	none
O=C(NCc1ccccn1)c1cc(-c2ccc(-c3ccccc3)cc2)nc2ccccc12	none
COc1ccc(S(=O)(=O)N2CCOCC2)cc1NC(=O)CCOc1ccc(C(C)(C)C)cc1	DDE Tn7 FP inh 15 | Tn7 DDE conf inactive | Tn7 DDE ctr inactive
O=C(c1ccccc1)c1ccc(O)cc1O	CRFBP-R2 agonist 61, DDE Tn7 FP inh 34 | Tn7 DDE conf inactive | Tn7 DDE ctr inactive
COc1ccc(C=Cc2ccc3ccccc3n2)c(OC)c1	CRFBP-R2 agonist 80, DDE Tn7 FP inh 27 | Tn7 DDE conf inactive | Tn7 DDE ctr inactive
Cc1ccc(NC(=O)c2ccc(NCCCN3CCC(C)CC3)c([N+](=O)[O-])c2)cc1F	DDE Tn7 FP inh 15 | Tn7 DDE conf inactive | Tn7 DDE ctr inactive
O[C@H](COc1ccc(OC(F)(F)F)cc1)CN1CCC(C(O)(c2ccccc2)c2ccccc2)CC1	none (no result: CendR NRP1 mod, CRFBP-R2 block, CRFBP-R2 agonist)
CC(C)(C)c1ccc(-c2nnc(SCC(=O)Nc3cccc4ccccc34)n2Cc2ccco2)cc1	none (no result: CendR NRP1 mod, CRFBP-R2 block, CRFBP-R2 agonist)
O=C1c2cccc3c(O)ccc(c23)C(=O)N1Cc1ccco1	CRFBP-R2 agonist 252, DDE Tn7 FP inh 56 | Tn7 DDE conf inactive | Tn7 DDE ctr inactive
CCC(C)NC(=O)Cn1cnc2sc(C)c(S(=O)(=O)N3CCN(c4ccccc4OC)CC3)c2c1=O (stereo not drawn)	none
COc1ccc(S[C@]2(C(=O)N3CCOCC3)CC(=O)N[C@@H]2c2ccc(OC)cc2)cc1	none (no result: CendR NRP1 mod, CRFBP-R2 block, CRFBP-R2 agonist)
O=C(CSc1nc(-c2ccccc2)cc(=O)[nH]1)Nc1ccc(F)c(F)c1	DDE Tn7 FP inh 14 | Tn7 DDE conf inactive | Tn7 DDE ctr inactive
Cc1cc(C(=O)NNc2cc(Cl)ccc2Cl)no1	none
C[C@H]1CN[C@@H](CCO)/C1=C\c1ccccc1	DDE Tn7 FP inh 14 | Tn7 DDE conf inactive | Tn7 DDE ctr inactive
COc1ccccc1N1CCN(CC(=O)c2c(C)[nH]c3ccccc23)CC1	DDE Tn7 FP inh 16 | Tn7 DDE conf inactive | Tn7 DDE ctr inactive

High-throughput results as filed in PubChem BioAssay.
